An excerpt weighted towards active compounds, which were near 2.2% of everything screened.
NF-kB expr up: raises NF-kB expression in human neuronal cells. NF-kB reporter expression; active compounds read high. fold change at 12.5 µM. 190,000 tested, 1.6% active. AID 1239; in the data active = fold change above about 3.3
APP 5'UTR act: activates APP 5'UTR luciferase reporter; SH-SY5Y APP 5'UTR luciferase reporter, luminescence; zero percent = DMSO vehicle wells; activation, % at 2 µM; 190,000 tested, 1% active; AID 1276;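 active = activation above a set limit, based on mean plus 3 SD of controls, cut at about 140% in these data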
TRAIL sens C8: sensitizes caspase-8 expressing cells to TRAIL; AID 624354; 360,000 tested, 1% active; NB7+C8 cells + TRAIL, ATPlite viability luminescence; inhibition (viability loss, TRAIL sensitization), % at 10 µM;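 active = compounds causing at least 50% loss of cell viability in the single-dose screen, relative to plate controls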
FLuc inhib CS: counter-screen for luciferase assay inhibitors: firefly luciferase inhibition. inhibition, % at 10 µM. ATPLite firefly luciferase biochemical luminescence, 10 min. AID 1006. 200,000 tested, 1.5% active;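 active = inhibition above about 50% when tested at 10 µM, limit read from the data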
Target sequence (P08659 whole entry, looked up): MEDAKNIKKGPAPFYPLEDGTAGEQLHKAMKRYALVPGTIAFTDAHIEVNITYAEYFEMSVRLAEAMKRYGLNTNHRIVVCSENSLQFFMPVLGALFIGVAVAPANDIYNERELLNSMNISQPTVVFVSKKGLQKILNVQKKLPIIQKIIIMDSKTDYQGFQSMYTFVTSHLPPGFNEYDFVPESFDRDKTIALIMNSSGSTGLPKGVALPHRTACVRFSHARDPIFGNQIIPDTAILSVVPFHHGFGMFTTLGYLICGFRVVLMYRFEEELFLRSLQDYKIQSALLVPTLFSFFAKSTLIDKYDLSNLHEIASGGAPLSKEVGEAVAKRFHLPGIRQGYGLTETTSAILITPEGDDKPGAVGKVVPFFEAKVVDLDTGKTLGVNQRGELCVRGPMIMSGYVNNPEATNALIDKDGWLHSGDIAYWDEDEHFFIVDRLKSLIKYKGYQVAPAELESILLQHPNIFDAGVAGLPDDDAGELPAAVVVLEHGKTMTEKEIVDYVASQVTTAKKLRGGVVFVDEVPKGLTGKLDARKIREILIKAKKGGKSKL
PPC-1+TRAIL kill: compounds killing PPC-1 cancer cells with TRAIL present (potentiator screen, no TRAIL-free arm); PPC-1 cells + TRAIL, ATPLite viability luminescence; cell killing (% activity), % at 4 µM or 5 µM; 220,000 tested, 0.41% active; AID 1443;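 active = cell killing above 50% in the first pass at 4 µM, then a duplicate retest at 5 µM averaging 50% or more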
FLuc act counter: firefly luciferase counter-screen for stimulation assays. P08659. ATPlite luciferase biochemical, luminescence, 10 min; 0 = ATP-free wells, 1 = DMSO control. activation factor at 10 µM. 200,000 tested, under 10 active. AID 1027;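 active = luciferase activation factor, scaled between plate controls, of at least 2 with compound at 10 µM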
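Assay system – cell-free luciferase reagent · Medium – PBS-based ATP solution · Dosing – test compounds dosed from 2 mM stocks in 100% DMSO · Timing – 10 min, room temperature · Technique – light output (luminescence) · Measure – luminescence gain marking luciferase activators · Controls – No-ATP low control, compound-free enzyme-plus-ATP high control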
A number is an active result.

Screening Cc1ccsc1C(=O)N1CCC1(C)C(=O)NCCC#N (centres undefined) returned TRAIL sens C8 inactive.
`O=C(NCCc1ccccc1)c1ccc([N+](=O)[O-])cc1` gave NF-kB expr up 4.29, APP 5'UTR act 151.5, TRAIL sens C8 inactive, FLuc inhib CS 66.0, PPC-1+TRAIL kill inactive and FLuc act counter inactive.
Fc1ccc(Cn2ccc(-c3cnc(-c4ccccc4)s3)n2)cc1 was read as NF-kB expr up inactive, APP 5'UTR act inactive, TRAIL sens C8 inactive, FLuc inhib CS inactive, PPC-1+TRAIL kill inactive and FLuc act counter inactive.
CC1N=C(SCC(=O)c2ccc(F)cc2)N2C(C)N=C(SCC(=O)c3ccc(F)cc3)N12 (centres undefined) was read as TRAIL sens C8 inactive.
Screening CC(C)C(=O)Nc1c(-c2ccccc2)c(=O)c2ccccc2n1C returned TRAIL sens C8 inactive and PPC-1+TRAIL kill inactive.
CC(=O)Nc1cccc(-c2csc(C(O)c3ccc(F)cc3)n2)c1 (centres undefined) was read as TRAIL sens C8 inactive.
For Cc1ccc(C(=O)c2coc3c2C(=O)C(=O)c2ccccc2-3)cc1 the results were NF-kB expr up inactive, APP 5'UTR act inactive, TRAIL sens C8 inactive, FLuc inhib CS inactive, PPC-1+TRAIL kill inactive and FLuc act counter inactive.
For Cc1ccn2c(C(=O)c3ccc(Cl)cc3)cnc2c1 the results were NF-kB expr up inactive, APP 5'UTR act 165, TRAIL sens C8 inactive, FLuc inhib CS 52, PPC-1+TRAIL kill inactive and FLuc act counter inactive.
`CC(NC(=O)c1sc2ccccc2c1Cl)C1CCCO1` (centres undefined) gave NF-kB expr up inactive, APP 5'UTR act inactive, TRAIL sens C8 inactive, FLuc inhib CS 63, PPC-1+TRAIL kill inactive and FLuc act counter inactive.
`CC(C)(C)c1ccc(C(=O)N/C(N)=N/c2nc3ccccc3o2)cc1` gave NF-kB expr up inactive, APP 5'UTR act inactive, TRAIL sens C8 inactive, FLuc inhib CS inactive, PPC-1+TRAIL kill inactive and FLuc act counter inactive.
For O=C(Nc1ccccc1C(=O)O)c1ccc(NC(=O)C2CC2)cc1 the results were TRAIL sens C8 65.
`O=C(Nc1ccc(Oc2ccccc2)cc1)C1CC1` gave NF-kB expr up inactive, APP 5'UTR act inactive, TRAIL sens C8 inactive, FLuc inhib CS inactive, PPC-1+TRAIL kill inactive and FLuc act counter inactive.
Screening CCOC(=O)Cc1ccc(Nc2nc(NCCOC)nc3ccsc23)cc1 returned TRAIL sens C8 inactive.
CN(Cc1cnc2nc(N)nc(N)c2n1)c1ccc(C(=O)NC(CCC(=O)O)C(=O)O)cc1 (centres undefined) was read as TRAIL sens C8 81.
Nc1[nH]c(C(=O)c2ccccc2)c(-c2ccncc2)c1C(=O)NCc1ccc(Cl)cc1 was read as TRAIL sens C8 inactive.
Screening CCN(c1ccccc1)S(=O)(=O)c1ccc(NC(=O)c2nc(S(C)(=O)=O)ncc2Cl)cc1 returned TRAIL sens C8 91.
Screening C=C[C@]1(C)C=C2C(=O)[C@@]3(O)OC(=O)[C@@]4(CCCC(C)(C)[C@H]34)[C@@]2(O)CC1 returned TRAIL sens C8 inactive.
For Cc1ccc(NC2=CC(=O)C(=O)c3ccccc32)c(C)c1 the results were TRAIL sens C8 inactive.
Screening CC(C)c1onc(C(=O)Nc2cccc(Cl)c2)c1[N+](=O)[O-] returned NF-kB expr up inactive, APP 5'UTR act inactive, TRAIL sens C8 inactive, FLuc inhib CS inactive, PPC-1+TRAIL kill inactive and FLuc act counter inactive.
`CCC(=O)Nc1nc2cc(OC)ccc2s1` gave NF-kB expr up 3.64, APP 5'UTR act inactive, TRAIL sens C8 inactive, FLuc inhib CS inactive, PPC-1+TRAIL kill inactive and FLuc act counter inactive.
`O=c1[nH]c(=S)[nH]c2c1C(c1cccc(C(F)(F)F)c1)OC(CCc1ccccc1)C2` (centres undefined) gave TRAIL sens C8 inactive.
`COc1ccccc1N1CCN(C2C(=O)Nc3ccccc3-n3nnnc32)CC1` (centres undefined) gave TRAIL sens C8 inactive.
CC(=O)Nc1cccc(C(=O)OCC(=O)c2ccccc2Cl)c1 was read as NF-kB expr up inactive, APP 5'UTR act inactive, TRAIL sens C8 inactive, FLuc inhib CS 82, PPC-1+TRAIL kill inactive and FLuc act counter inactive.
CCCCn1nnnc1C(c1ccccc1OC(F)(F)F)N1CCN(C/C=C/c2ccccc2)CC1 (centres undefined) was read as TRAIL sens C8 inactive.
`CCOC(=O)N1CCC(N2Cc3cccc(C(=O)Nc4cc(F)ccc4F)c3C2=O)CC1` gave NF-kB expr up inactive, APP 5'UTR act inactive, TRAIL sens C8 inactive, FLuc inhib CS inactive, PPC-1+TRAIL kill 55.7 and FLuc act counter inactive.
Screening CC(=O)OC[C@]12CC[C@H]3[C@@](C)(CC[C@H]4C(C)(C)CCC[C@]34C)[C@@H]1CC(C1=CC(=O)OC1O)O2 (some centres undefined) returned TRAIL sens C8 84.
COc1ccc2oc(=Nc3ccccc3)c(-c3nc4ccccc4[nH]3)cc2c1 was read as NF-kB expr up 4.2, APP 5'UTR act 138, TRAIL sens C8 63, FLuc inhib CS 61, PPC-1+TRAIL kill 61 and FLuc act counter inactive.
`Cc1ccc(-c2nnc(CSc3nc4cc5c(cc4cc3C)OCO5)o2)cc1` gave NF-kB expr up 4.03, APP 5'UTR act inactive, TRAIL sens C8 inactive, FLuc inhib CS inactive, PPC-1+TRAIL kill inactive and FLuc act counter inactive.
CN[C@H]1C[C@@H](c2ccccc2)N(C(C)=O)C[C@H]1CO was read as TRAIL sens C8 inactive.
CCCCCCCCCCCCCCC(O)C[N+](C)(CCO)CCO (centres undefined) was read as TRAIL sens C8 88.
Screening CC(=O)c1ccc(Nc2nc(CN)cs2)cc1 returned TRAIL sens C8 inactive.
`Cc1cccc(-c2nnc(-c3ccc(N)cc3)o2)c1` gave NF-kB expr up 4, APP 5'UTR act inactive, TRAIL sens C8 inactive, FLuc inhib CS 56, PPC-1+TRAIL kill inactive and FLuc act counter inactive.
Screening COc1ccc(/C=N/n2c(C)nc3ccccc3c2=O)cc1 returned TRAIL sens C8 inactive.
For O=c1c2ccccc2cnn1-c1ccc(Br)cc1 the results were NF-kB expr up 6.4, APP 5'UTR act inactive, TRAIL sens C8 inactive, FLuc inhib CS inactive, PPC-1+TRAIL kill inactive and FLuc act counter inactive.
`N/C(=N\OC(=O)c1cccs1)c1cccnc1` gave TRAIL sens C8 inactive.
For CC(=O)Nc1ccc(/C=C/c2nc3ccccc3[nH]c2=O)cc1 the results were TRAIL sens C8 inactive.
`Nc1ccc2nc(N)sc2c1` gave TRAIL sens C8 inactive.
O=C(O/N=C1\CCCc2ccccc21)c1ccc(F)cc1 was read as NF-kB expr up inactive, APP 5'UTR act inactive, TRAIL sens C8 inactive, FLuc inhib CS 87, PPC-1+TRAIL kill inactive and FLuc act counter inactive.

Bioassay records from PubChem.
